Assay outcomes (PubChem)
This is a sample that favours compounds with a hit; in the whole collection about 1.7% have one here.
HNF4A DNA FP: change in binding of human HNF4 alpha to DNA. AID 1224865. hit rate 0.3% among 360,000. activity change, % at 10 µM. P41235. HNF4a-FITC DNA binding, fluorescence polarization, 1 h; in the data active = activity change above about 30%, passing the limit was not always enough
TPT1 inhibitor: inhibitors of Candida albicans tRNA 2'-phosphotransferase TPT1; hit rate 0.81% among 300,000; recombinant caTPT1, FP RNA substrate dephosphorylation; inhibition, % at 5 µM; AID 1962;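 active = inhibition above the mean of all tested compounds plus 3 SD, set per screening campaign, cut at about 24% in these data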
CSN inh: blocks human CSN-mediated cullin deneddylation; Q92905; Purified CSN, SCF-Nedd8-OG deneddylation, fluorescence polarization; inhibition, % at 12.5 µM; hit rate 0.38% among 360,000; AID 651999;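 active = pattern-corrected inhibition above about 35%, with an unprinted fluorescence ratio check between 0.5 and 1.5, limit read from the data, passing the limit was not always enough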
Target sequence (Q92905 whole entry, looked up, one chain of several): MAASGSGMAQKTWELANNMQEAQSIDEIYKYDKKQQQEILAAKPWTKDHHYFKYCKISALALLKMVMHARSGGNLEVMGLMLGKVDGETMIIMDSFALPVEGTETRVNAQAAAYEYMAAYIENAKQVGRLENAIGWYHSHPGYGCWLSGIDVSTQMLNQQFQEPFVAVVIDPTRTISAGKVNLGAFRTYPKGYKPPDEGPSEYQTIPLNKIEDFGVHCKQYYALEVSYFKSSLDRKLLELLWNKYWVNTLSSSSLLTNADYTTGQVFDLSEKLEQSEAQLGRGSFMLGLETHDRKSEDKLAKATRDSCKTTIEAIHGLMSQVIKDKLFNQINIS
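Schedule: reaction 90 min, room temperature / Assay system: HEK293T-derived human Csn5 enzyme / Input: Csn5 at 0.24 nM final / Measure: inhibition of Csn5 cleavage, % / Control set: substrate-only high control, full reaction low control / Technique: fluorescence polarization of the substrate / Buffer or medium: Tris/NaCl/DTT buffer, pH 7.5 / Reagent: SCFSkp2-Nedd8OG substrate at 10 nM final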
Rev-erbA mod: Rev-erb alpha (human) modulation. Rev-erbα–FITC-DNA binding, fluorescence polarization, 90 min. activity, % at 10 µM. hit rate 0.79% among 370,000;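 active = activity above about 14%, limit read from the data; passing the limit was not always enough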
caTPT1 confirm: TPT1 (C. albicans) inhibition, confirmation. shares compounds with TPT1 inhibitor. recombinant caTPT1, fluorescence polarization, RNase T1 coupled. inhibition, % at 5 µM. hit rate 74% among 2,400. AID 2149;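 active = inhibition above the primary screen limit, the mean inhibition of all tested compounds plus 3 SD, cut at about 25% in these data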
RNase T1 inh: RNase T1 inhibition in TPT1 counter-screen | inhibition, % at 5 µM | RNase T1 cleavage, fluorescence polarization, 1536-well | shares compounds with TPT1 inhibitor | hit rate 83% among 2,400;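 active = inhibition above the solvent-only control well mean plus 3 SD, limit set per screening run, cut at about 23% in these data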;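 note: inhibitors block cleavage so intact labeled substrate keeps polarization high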
Target sequence (P00651 whole entry, looked up): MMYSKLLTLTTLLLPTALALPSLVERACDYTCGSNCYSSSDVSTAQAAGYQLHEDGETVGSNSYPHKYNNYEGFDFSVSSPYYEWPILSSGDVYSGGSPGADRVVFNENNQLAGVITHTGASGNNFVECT
Of the large screens only hits and unclear results are named; the others gave an inactive call (follow-up assays come after a bar, where shown).

CCN(CC)c1ccc2cc(-c3nc4ccccc4n3C)c(=O)oc2c1	TPT1 inhibitor 81 | caTPT1 confirm 81 | RNase T1 inh 85
CC1=NN(c2ccc(C)cc2)C(=O)/C1=C\C=C\c1ccccc1	none
CC1CC(C)CN(C(=O)C2CCN(c3cncnc3)CC2)C1 (centres undefined)	none (no result: HNF4A DNA FP, TPT1 inhibitor, CSN inh)
N#C/C(=C\c1cc(Cl)c(OCc2ccc(Cl)cc2)c(Cl)c1)C(N)=O	none (no result: HNF4A DNA FP, CSN inh, Rev-erbA mod)
Cc1ccsc1C1CC(=O)OC2=C1C(=O)CC(C)(C)C2 (centres undefined)	TPT1 inhibitor 109 (no result: HNF4A DNA FP, CSN inh, Rev-erbA mod) | caTPT1 confirm inactive | RNase T1 inh inactive
COc1ccc(N/C(C)=C/C(=S)Nc2ccccc2)cc1	TPT1 inhibitor 125 | caTPT1 confirm inactive | RNase T1 inh inactive
CCN(CC)c1ccc(/C=C2\NC(=O)NC2=O)cc1	TPT1 inhibitor 27.1 | caTPT1 confirm 36.2 | RNase T1 inh 50.3
COC(=O)c1c(NC(=O)c2ccc(C(=O)c3ccccc3)cc2)sc2c1CC(C)(C)NC2(C)C	none (no result: TPT1 inhibitor)
COc1cccc(/C=C/C(=O)c2c(O)cc(C)oc2=O)c1O	TPT1 inhibitor 32.6 | caTPT1 confirm inactive | RNase T1 inh inactive
Cc1ccc(C)n1-c1cccc(C(=O)Nc2ccccc2)c1	TPT1 inhibitor 37.8 | caTPT1 confirm 39.8 | RNase T1 inh 50.2
CN(Cc1ccco1)C(=O)c1cccc2c1C(=O)N(Cc1cccnc1)C2	none (no result: HNF4A DNA FP, TPT1 inhibitor, CSN inh)
O=[N+]([O-])c1ccc(N/N=C/c2ccccc2O)cc1	TPT1 inhibitor 50 | caTPT1 confirm 69 | RNase T1 inh 81
CSc1ccc(/C=C/C(=O)c2c(O)cc(C)oc2=O)cc1	TPT1 inhibitor 72.8 | caTPT1 confirm 25.9 | RNase T1 inh 46.3
O=C(CC1Nc2ccccc2NC1=O)c1ccccc1 (centres undefined)	TPT1 inhibitor 73.0 (no result: HNF4A DNA FP, CSN inh, Rev-erbA mod) | caTPT1 confirm 62.3 | RNase T1 inh 73.1
COc1ccc(CN2CCN(Cc3cc(=O)oc4cc(C)ccc34)CC2)c(OC)c1OC	TPT1 inhibitor 26.5 | caTPT1 confirm inactive | RNase T1 inh inactive
COc1cc(/C=C/C(=O)c2c(O)cc(C)oc2=O)cc(OC)c1O	TPT1 inhibitor 36.9 | caTPT1 confirm inactive | RNase T1 inh inactive
C[C@H]1Cn2cnc(C(=O)N(C)Cc3ccccc3)c2C(=O)N1	none (no result: HNF4A DNA FP, TPT1 inhibitor, CSN inh)
O=C(Nc1nccs1)c1ccc(N2C(=O)C3CCCCC3C2=O)cc1 (centres undefined)	TPT1 inhibitor 64.9 | caTPT1 confirm inactive | RNase T1 inh inactive
CCCCN1C(=O)C2Cc3c([nH]c4ccccc34)CN2C1=S (centres undefined)	TPT1 inhibitor 25.1 | caTPT1 confirm inactive | RNase T1 inh 38.5
O=C(N/N=C/c1ccc(N2CCOCC2)s1)c1ccc(NS(=O)(=O)c2cccs2)cc1	TPT1 inhibitor 28.8 | caTPT1 confirm 77.8 | RNase T1 inh 89.9
O=C(NCCCc1ccccc1)[C@H](Cc1ccccc1)NC1(C(=O)NCCc2c[nH]c3ccccc23)CCOCC1	none (no result: HNF4A DNA FP, TPT1 inhibitor, CSN inh)
CCOC(=O)C1(CC2CCCCO2)CCN(C(=O)Nc2ccc3c(c2)OCO3)CC1 (centres undefined)	TPT1 inhibitor 38 | caTPT1 confirm inactive | RNase T1 inh inactive
COC(=O)C1=C(C)N(C)C(=NCc2ccc(OC)cc2)NC1c1cccc(F)c1 (centres undefined)	none (no result: HNF4A DNA FP, TPT1 inhibitor, CSN inh)
COc1cccc(N=Cc2c(O)n(-c3cccc(C)n3)c(=O)c3ccccc23)c1	none
CC(C)(C)c1ccc(S(=O)(=O)N2CCCC(C(=O)NCc3cccs3)C2)cc1 (centres undefined)	none (no result: HNF4A DNA FP, TPT1 inhibitor, CSN inh)
COc1ccc(/C=C2\Oc3cc(OCC(=O)N4CCC[C@H]4CO)ccc3C2=O)c(OC)c1	TPT1 inhibitor 64.9 (no result: Rev-erbA mod) | caTPT1 confirm 85.5 | RNase T1 inh 93.2
O[C@H](CNC[C@@H](O)[C@H]1CCc2cc(F)ccc2O1)[C@@H]1CCc2cc(F)ccc2O1	none (no result: HNF4A DNA FP, TPT1 inhibitor, CSN inh)
CC(C)(C)OC(=O)N1CCC(N[C@@H](Cc2ccccc2)C(=O)NCC(c2ccccc2)c2ccccc2)(C(=O)NC2CCCCC2)CC1	none (no result: HNF4A DNA FP, TPT1 inhibitor, CSN inh)
CC(C)C1Nc2ccc(C(=O)NC3CCCCC3)cc2NC1=O (centres undefined)	none (no result: Rev-erbA mod)
CCCCCC(O)CCC(=O)NNC1=CC(=O)CC(C)(C)C1 (centres undefined)	TPT1 inhibitor 68.9 | caTPT1 confirm inactive | RNase T1 inh inactive
CCOc1cc2c(cc1/C=C/c1noc(C)c1[N+](=O)[O-])OC(C)C2 (centres undefined)	TPT1 inhibitor 75, CSN inh 47 | caTPT1 confirm 73 | RNase T1 inh 83
CCOc1ccccc1C(=O)NCc1ccc2c(c1)OCO2	none
C[C@H]1[C@H](N(C)C)CC[C@@]23CCCN2C(=O)CCC[C@@H]13	none (no result: HNF4A DNA FP, TPT1 inhibitor, CSN inh)
C=CCNc1ccc2c(c1)OC[C@H](Cc1ccccc1)NS2(=O)=O	none (no result: HNF4A DNA FP, TPT1 inhibitor, CSN inh)
COCCCn1c(N)c(-c2nc3ccccc3n2C)c2nc3ccccc3nc21	TPT1 inhibitor 46.0 | caTPT1 confirm 46.3 | RNase T1 inh 58.8
